For 1 compound, MIC results are on record in ChEMBL document CHEMBL1629643, “Naturally occurring Class A ss-lactamases from the Burkholderia cepacia complex” (Antimicrob Agents Chemother, 2009).

≈ marks a conversion by molar mass, not a printed value.

Common to all, as to format: functional
Test [1] concerns Burkholderia cenocepacia. Description: Antimicrobial activity against Burkholderia cenocepacia 5007902 expressing beta-lactamase PenB4 in presence of 4 ug/ml beta-lactamase inhibitor Tazobactam. The method in brief: (§1)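 Isolates were cultured for 18 h in Trypticase soy broth (30°C and 37°C), then tested by microdilution and Etest. […] MICs were interpreted using CLSI guidelines.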

The subject of test [2] is Escherichia coli. Description: Antimicrobial activity against Escherichia coli TOP10 harboring beta-lactamase PenB1. The method in brief:
(§2)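 MICs by broth microdilution and Etest, interpreted per CLSI guidelines. Strains tested were host E. coli TOP10, and TOP10 carrying pBcSau13 (pBK-CMV vector, kanamycin-resistant) holding a Sau3AI fragment of B. cenocepacia 212 DNA that encodes PenB1.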

Test [3] deals with Escherichia coli. Kind of test: Antimicrobial activity against Escherichia coli TOP10. The essentials:
as §2

Test [4] concerns Burkholderia cenocepacia. Description: Antimicrobial activity against Burkholderia cenocepacia 212 expressing beta-lactamase PenB3. The method in brief: (§3)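 MICs measured by broth microdilution and by Etest on clinical B. cenocepacia isolates grown for 18 h in Trypticase soy broth (30°C and 37°C). Susceptibility was read against CLSI guidelines.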
The test system of test [5] is Burkholderia cenocepacia. Kind of test: Antimicrobial activity against Burkholderia cenocepacia 5007902 expressing beta-lactamase PenB4. The method in brief:
as §3

The subject of test [6] is Burkholderia cenocepacia. Description: Antimicrobial activity against Burkholderia cenocepacia 212 expressing beta-lactamase PenB3 in presence of 4 ug/ml beta-lactamase inhibitor Tazobactam. The method in brief: as §1
For test [7], the system named is Burkholderia cenocepacia. Kind of test: Antimicrobial activity against Burkholderia cenocepacia 07-34 expressing beta-lactamase PenB1. The method in brief:
as §3

The test system of test [8] is Escherichia coli. Description: Antimicrobial activity against Escherichia coli TOP10 in presence of 4 ug/ml beta-lactamase inhibitor Tazobactam. The essentials:
(§4)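 E. coli TOP10 host, either plain or carrying the pBK-CMV clone pBcSau13 with the B. cenocepacia 212 insert. MICs by broth microdilution and Etest, read against CLSI guidelines.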

In test [9] the test system is Escherichia coli. Description: Antimicrobial activity against Escherichia coli TOP10 harboring beta-lactamase PenB1 in presence of 4 ug/ml beta-lactamase inhibitor Tazobactam. The method in brief:
as §4

Test [10] concerns Burkholderia cenocepacia. Description: Antimicrobial activity against Burkholderia cenocepacia 07-34 expressing beta-lactamase PenB in presence of 4 ug/ml beta-lactamase inhibitor Tazobactam. The essentials: as §1
Test [11] relates to Burkholderia cenocepacia. Description: Antimicrobial activity against Burkholderia cenocepacia 09-54 expressing beta-lactamase PenB2 in presence of 4 ug/ml beta-lactamase inhibitor Tazobactam. The method in brief:
as §1

For test [12], the system named is Burkholderia cenocepacia. Description: Antimicrobial activity against Burkholderia cenocepacia 09-54 expressing beta-lactamase PenB2. The method in brief: as §3

Consider `CCN1CCN(C(=O)N[C@@H](C(=O)N[C@@H]2C(=O)N3[C@@H]2SC(C)(C)[C@@H]3C(=O)O)c2ccccc2)C(=O)C1=O` [PIPERACILLIN], for which the MIC in the test with Burkholderia cenocepacia [1] was determined as 4 µg/mL; in the test on Escherichia coli [2], 8 µg/mL (≈ 15.5 µM); against Escherichia coli [3], 2 µg/mL (≈ 3.86 µM); against Burkholderia cenocepacia [4] it was 128 µg/mL (≈ 247 µM); in the test with Burkholderia cenocepacia [5], 4 µg/mL (≈ 7.73 µM); in the test on Burkholderia cenocepacia [6] it was 128 µg/mL. Besides, the MIC in the test with Burkholderia cenocepacia [7] was 4 µg/mL (≈ 7.73 µM); with Escherichia coli [8], 2 µg/mL; in the test on Escherichia coli [9], 4 µg/mL; with Burkholderia cenocepacia [10] it was 4 µg/mL; in the test with Burkholderia cenocepacia [11], 256 µg/mL; with Burkholderia cenocepacia [12] it was 512 µg/mL (≈ 989 µM).
